Assay results published in ChEMBL document CHEMBL1125559, “Analogues of platelet activating factor. 7. Bis-aryl amide and bis-aryl urea receptor antagonists of PAF” (J Med Chem, 1992).

Columns and labels:
[1] = species: Oryctolagus cuniculus; assay: Concentration required to inhibit PAF (1*10e-7 M) induced platelet aggregation in rabbit platelet rich plasma(PRP) by 50%; format: functional, organism-based
Method in brief: (§1)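 Rabbit PRP came from blood spun at 800 rpm for 15 min at room temperature, with platelet counts of 350 000–550 000/µL. PRP was equilibrated 1–2 min at 37 °C in an aggregometer. It was preincubated 5 min with test compound (final 10^-8 to 10^-5 M; methanol stock diluted in saline) or saline, then challenged with L-C16-PAF. IC50 was taken from concentration–response curves of aggregation magnitude and averaged over separate determinations.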

[2] = test system: Mus musculus; assay: Compound was evaluated for PAF-induced lethality in mouse (intraperitoneally at a dose of 1.0 mg/kg in saline 0.5 hr before lethal intravenous PAF challenge 75-150 mg/kg); format: ADME, organism-based; parameters: dose 1 mg/kg, route intraperitoneal; settings: in vivo
Method in brief: (§2)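 Female Swiss-Webster mice (20-25 g) received test compound ip in saline (10 mL/Kg); controls got saline alone. The PAF dose was chosen daily from small pilot groups. Survival was scored at 1.5 h and recorded as dead/total.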

[3] = test system: Mus musculus; assay: Compound was evaluated number of mouse dead out of total (intraperitoneally at a dose of 1.0 mg/kg in saline 0.5 hr before lethal intravenous PAF challenge 75-150 mg/kg)''; 6/12; format: ADME, organism-based; parameters: dose 1 mg/kg, route intravenous; settings: in vivo; method in brief: as §2
[4] = species: Oryctolagus cuniculus; assay: Concentration required to inhibit PAF (5*10e-8 M) induced platelet aggregation in rabbit platelet rich plasma(PRP) by 50%; format: functional, organism-based; method in brief: as §1
[5] = test system: Mus musculus; assay: Compound was evaluated for PAF-induced lethality in mouse (intraperitoneally at a dose of 1.0 mg/kg in saline 0.5 hr before lethal intravenous PAF challenge 75-150 mg/kg); 11/15; format: ADME, organism-based; parameters: dose 1 mg/kg; settings: in vivo; method in brief: as §2
[6] = test system: Mus musculus; assay: Compound was evaluated for PAF-induced lethality in mouse (intraperitoneally at a dose of 1.0 mg/kg in saline 0.5 hr before lethal intravenous PAF challenge 75-150 mg/kg); 10/17; format: ADME, organism-based; parameters: dose 1 mg/kg; settings: in vivo; method in brief: as §2
[7] = test system: Mus musculus; assay: Compound was evaluated for PAF-induced lethality in mouse (intraperitoneally at a dose of 1.0 mg/kg in saline 0.5 hr before lethal intravenous PAF challenge 75-150 mg/kg); 12/12; format: ADME, organism-based; parameters: dose 1 mg/kg; settings: in vivo; method in brief: as §2
[8] = test system: Mus musculus; assay: Compound was evaluated for PAF-induced lethality in mouse (intraperitoneally at a dose of 1.0 mg/kg in saline 0.5 hr before lethal intravenous PAF challenge 75-150 mg/kg); 14/24; format: ADME, organism-based; parameters: dose 1 mg/kg; settings: in vivo; method in brief: as §2
[9] = test system: Mus musculus; assay: Compound was evaluated for PAF-induced lethality in mouse (intraperitoneally at a dose of 1.0 mg/kg in saline 0.5 hr before lethal intravenous PAF challenge 75-150 mg/kg); 16/27; format: ADME, organism-based; parameters: dose 1 mg/kg; settings: in vivo; method in brief: as §2
[10] = species: Oryctolagus cuniculus; assay: Concentration required to inhibit PAF (5*10e-8 M) induced platelet aggregation in rabbit platelet rich plasma(PRP) by 50% at 10 uM; format: functional
[11] = species: Oryctolagus cuniculus; assay: Concentration required to inhibit PAF (5*10e-7 M) induced platelet aggregation in rabbit platelet rich plasma(PRP) by 50%; format: functional, organism-based; method in brief: as §1
[12] = test system: Mus musculus; assay: Compound was evaluated for PAF-induced lethality in mouse (intraperitoneally at a dose of 1.0 mg/kg in saline 0.5 hr before lethal intravenous PAF challenge 75-150 mg/kg); 2/10; format: ADME, organism-based; parameters: dose 1 mg/kg; settings: in vivo; method in brief: as §2
[13] = test system: Mus musculus; assay: Compound was evaluated for PAF-induced lethality in mouse (intraperitoneally at a dose of 1.0 mg/kg in saline 0.5 hr before lethal intravenous PAF challenge 75-150 mg/kg); 11/13; format: ADME, organism-based; parameters: dose 1 mg/kg; settings: in vivo; method in brief: as §2
[14] = test system: Mus musculus; assay: Compound was evaluated number of mouse dead out of total (intraperitoneally at a dose of 1.0 mg/kg in saline 0.5 hr before lethal intravenous PAF challenge 75-150 mg/kg); 6/12; format: ADME, organism-based; parameters: dose 1 mg/kg, route intravenous; settings: in vivo; method in brief: as §2
[15] = test system: Mus musculus; assay: Compound was evaluated for PAF-induced lethality in mouse (intraperitoneally at a dose of 1.0 mg/kg in saline 0.5 hr before lethal intravenous PAF challenge 75-150 mg/kg); 8/12; format: ADME, organism-based; parameters: dose 1 mg/kg, route intravenous; settings: in vivo; method in brief: as §2
[16] = species: Oryctolagus cuniculus; assay: Concentration required to inhibit PAF (5*10e-8 M) induced platelet aggregation in rabbit platelet rich plasma(PRP) by 50% at 10 uM; NI= No inhibition; format: functional, organism-based
[17] = test system: Mus musculus; assay: Compound was evaluated for PAF-induced lethality in mouse (intraperitoneally at a dose of 1.0 mg/kg in saline 0.5 hr before lethal intravenous PAF challenge 75-150 mg/kg); 8/13; format: ADME, organism-based; parameters: dose 1 mg/kg, route intravenous; settings: in vivo; method in brief: as §2
[18] = test system: Mus musculus; assay: Compound was evaluated for PAF-induced lethality in mouse (intraperitoneally at a dose of 1.0 mg/kg in saline 0.5 hr before lethal intravenous PAF challenge 75-150 mg/kg); 9/23; format: ADME, organism-based; parameters: dose 1 mg/kg, route intravenous; settings: in vivo; method in brief: as §2
[19] = test system: Mus musculus; assay: Compound was evaluated for PAF-induced lethality in mouse (intraperitoneally at a dose of 1.0 mg/kg in saline 0.5 hr before lethal intravenous PAF challenge 75-150 mg/kg); 4/12; format: ADME, organism-based; parameters: dose 1 mg/kg; settings: in vivo; method in brief: as §2
[20] = test system: Mus musculus; assay: Compound was evaluated for PAF-induced lethality in mouse (intraperitoneally at a dose of 1.0 mg/kg in saline 0.5 hr before lethal intravenous PAF challenge 75-150 mg/kg); 12/39; format: ADME, organism-based; parameters: dose 1 mg/kg; settings: in vivo; method in brief: as §2
[21] = test system: Mus musculus; assay: Compound was evaluated for PAF-induced lethality in mouse (intraperitoneally at a dose of 1.0 mg/kg in saline 0.5 hr before lethal intravenous PAF challenge 75-150 mg/kg); 5/12; format: ADME, organism-based; parameters: dose 1 mg/kg, route intravenous; settings: in vivo; method in brief: as §2
[22] = test system: Mus musculus; assay: Compound was evaluated for PAF-induced lethality in mouse (intraperitoneally at a dose of 1.0 mg/kg in saline 0.5 hr before lethal intravenous PAF challenge 75-150 mg/kg); 11/14; format: ADME, organism-based; parameters: dose 1 mg/kg; settings: in vivo; method in brief: as §2
[23] = test system: Mus musculus; assay: Compound was evaluated for PAF-induced lethality in mouse (intraperitoneally at a dose of 1.0 mg/kg in saline 0.5 hr before lethal intravenous PAF challenge 75-150 mg/kg); 9/24; format: ADME, organism-based; parameters: dose 1 mg/kg; settings: in vivo; method in brief: as §2
[24] = test system: Mus musculus; assay: Compound was evaluated for PAF-induced lethality in mouse (intraperitoneally at a dose of 1.0 mg/kg in saline 0.5 h before lethal intravenous PAF challenge 75-150 mg/kg); 12/14; format: ADME, organism-based; parameters: dose 1 mg/kg; settings: in vivo; method in brief: as §2

Structure (SMILES)	Lethality [2] [%]	IC50 [4] [nM]	also measured
CCCCCCCCCCCCCCOc1ccc(CN(C(C)=O)c2cccc(C[n+]3csc(C)c3)c2)cc1C(C)(C)C			IC50 [1]: 350 nM
CCCCCCCCCCCCCCOc1ccc(CC(=O)Nc2cccc(C[n+]3csc(C)c3)c2)cc1.[Br-]	50	310	Dead/total [3]: 6
CCCCCCCCCCCCCCOc1cc(OC)ccc1CN(C(C)=O)c1cccc(C[n+]2csc(C)c2)c1.[Br-]	73	1400	Dead/total [5]: 11
CCCCCCCCCCCCCCOc1ccc(CN(C(C)=O)c2cccc(C[n+]3csc(C)c3)c2)cc1Cl.[Br-]	59	130	Dead/total [6]: 10
CCCCCOc1c(OC)cc(CN(C(C)=O)c2cccc(C[n+]3csc(C)c3)c2)cc1OC		2300	
CCCCCCCCCCCCCCOc1ccc(CNC(=O)c2cccc(C[n+]3csc(C)c3)c2)cc1		400	
CCCCCCCCCCCCCCOc1cccc(CC(=O)Nc2cccc(C[n+]3csc(C)c3)c2)c1.[Br-]	100	550	Dead/total [7]: 12
CCCCCCCCCCCCCCOc1ccc(CCCN(C(C)=O)c2cccc(C[n+]3csc(C)c3)c2)cc1.[Br-]	58	3100	Dead/total [8]: 14
CCCCCCCCCCCCCCOc1ccc(CN(C(C)=O)c2ccc(C[n+]3csc(C)c3)cc2)cc1		2100	
CCCCCCCCCCCCCCOc1cccc(CN(C(C)=O)c2cccc(C[n+]3csc(C)c3)c2)c1		740	
Cc1nnc2n1-c1sc(CCC(=O)N3CCOCC3)cc1C(c1ccccc1Cl)=NC2 [APAFANT]		340	
CCCCCCCCCCCCCCOc1c(C)cc(CNC(=O)c2cccc(C[n+]3csc(C)c3)c2)cc1C		3100	
CCCCCCCCCCCCCCCCOc1ccc(OCC(=O)Nc2ccccc2C[n+]2csc(C)c2)cc1		11200	
CCCCCCCCCCCCCCOc1ccc(OC)cc1CN(C(C)=O)c1cccc(C[n+]2csc(C)c2)c1.[Br-]	59	320	Dead/total [9]: 16
CCCCCCCCCCCCCCOc1cc(CNC(=O)c2cccc(C[n+]3csc(C)c3)c2)cc(OC)c1.[Br-]			Inhibition [10]: 43%
CCCCCCCCCCCCCCOc1ccc(NC(=O)Nc2cccc(C[n+]3csc(C)c3)c2)cc1		1500	
CCCCCCCCCCCCCCOc1ccc(CCN(C(C)=O)c2cccc(C[n+]3csc(C)c3)c2)cc1			IC50 [11]: 4300 nM
CCCCCCCCCCCCCCOc1c(C)cccc1CN(C(C)=O)c1cccc(C[n+]2csc(C)c2)c1.[Br-]	20	3200	Dead/total [12]: 2
CCCCCCCCCCCCCCOc1c(CN(C(C)=O)c2cccc(C[n+]3csc(C)c3)c2)cccc1OC.[Br-]	85	2500	Dead/total [13]: 11
CCCCCCCCCCCCCCOc1cccc(C(=O)Nc2cccc(C[n+]3csc(C)c3)c2)c1		4200	
CCCCCCCCCCCCCCCCOc1ccc(CC(=O)Nc2cccc(C[n+]3csc(C)c3)c2)cc1		5300	
CCCCCCCCCCCCCCOc1c(OC)cc(CN(C(C)=O)c2cccc(C[n+]3csc(C)c3)c2)cc1OC		570	
CCCCCCCCCCCCOc1ccc(CC(=O)Nc2cccc(C[n+]3csc(C)c3)c2)cc1.[Br-]	55	2900	Dead/total [14]: 6

Structure (SMILES)	Lethality [2] [%]	IC50 [4] [nM]	also measured
CCCCCCCCCCCCCCOc1ccc(CNC(=O)c2cccc(C[n+]3csc(C)c3)c2)cc1OC		960	
CCCCCCCCCCCCCCOc1ccc(CC(=O)Nc2ccc(C[n+]3csc(C)c3)cc2)cc1.[Br-]	80	600	Dead/total [15]: 8
CCCCCCCCCCCCCCOc1ccc(CC(=O)Nc2ccccc2C[n+]2csc(C)c2)cc1.[Br-]			IC50 [16]: Not Active
CCCCCCCCCCCCCCOc1ccc(CN(C(=O)NC)c2cccc(C[n+]3csc(C)c3)c2)cc1.[Br-]	62	530	Dead/total [17]: 8
CCCCCCCCCCCCCCOc1ccc(C)cc1CN(C(C)=O)c1cccc(C[n+]2csc(C)c2)c1.[Br-]	39	1500	Dead/total [18]: 9
CCCCCCCCCCCCCCOc1cc(CN(C(C)=O)c2cccc(C[n+]3csc(C)c3)c2)cc(OC)c1		960	
CCCCCCCCCCCCCCOc1ccc(CNC(=O)c2cccc(C[n+]3csc(C)c3)c2)cc1C(C)(C)C		3500	
CCCCCCCCCCCCCCOc1cc(CN(C(C)=O)c2cccc(C[n+]3csc(C)c3)c2)ccc1OC.[Br-]	27	370	Dead/total [19]: 4
CCCCCCCCCCCCCCOc1ccc(CNC(=O)c2ccc(C[n+]3csc(C)c3)cc2)cc1.[Br-]	31	2900	Dead/total [20]: 12
CCCCCCCCCCCCCCOc1ccc(CNc2cccc(C[n+]3csc(C)c3)c2)cc1.[Br-]	42	7100	Dead/total [21]: 5
CCCCCCCCCCCCCCCCOc1ccc(OCC(=O)Nc2cccc(C[n+]3csc(C)c3)c2)cc1		5000	
CCCCCCCCCCCCCCOc1ccc(N(Cc2cccc(C[n+]3csc(C)c3)c2)C(C)=O)cc1		1000	
CCCCCCCCCCCCCCOc1ccc(CN(C(=O)CCC)c2cccc(C[n+]3csc(C)c3)c2)cc1.[Br-]	79	260	Dead/total [22]: 11
CCCCCCCCCCCCCCOc1c(C)cc(CN(C(C)=O)c2cccc(C[n+]3csc(C)c3)c2)cc1C		710	
CCCCCCCCCCCCCCOc1ccc(CN(C(C)=O)c2cccc(C[n+]3csc(C)c3)c2)cc1.[Br-]	38	260	Dead/total [23]: 9
CCCCCCCCCCCCCCOc1cccc(OP(=O)([O-])Oc2cccc(C[n+]3csc(C)c3)c2)c1C(=O)OC	15		
CCCCCCCCCCCCCCOc1ccc(C(=O)Nc2cccc(C[n+]3csc(C)c3)c2)cc1		5900	
CCCCCCCCCCCCCCOc1ccc(CCC(=O)Nc2cccc(C[n+]3csc(C)c3)c2)cc1.[Br-]	50	7300	Dead/total [21]: 5
CCCCCCCCCCCCCCOc1ccc(NC(=O)c2cccc(C[n+]3csc(C)c3)c2)cc1		2700	
CCCCCCCCCCCCCCOc1cccc(CC(=O)Nc2ccccc2C[n+]2csc(C)c2)c1.[Br-]			Inhibition [10]: 23%
COc1cc([C@H]2CC[C@H](c3cc(OC)c(OC)c(OC)c3)O2)cc(OC)c1OC		1600	
CCCCCCCCCCCCCCOc1cc(CN(C(C)=O)c2cccc(C[n+]3csc(C)c3)c2)ccc1C.[Br-]	86	6700	Dead/total [24]: 12
CCCCCCCCCCCCCCOc1ccc(CN(C(C)=O)c2cccc(C[n+]3csc(C)c3)c2)cc1OC		320	
